Source: ChEMBL document CHEMBL1123250, “Chloroalanyl antibiotic peptides: antagonism of their antimicrobial effects by L-alanine and L-alanyl peptides in gram-negative bacteria” (1986)
Where “and” joins values, the source holds several entries; their conditions need not be identical. Identical values can stand only once.

Tests used:
[1] = molecular target: Alanine racemase, biosynthetic (Escherichia coli K-12) (UniProt P0A6B4); experiment: (§1) Compound was tested for enzyme activity at a concentration of 100 ug/mL against alanine racemase; per mg of protein
Method in brief: (§2)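 E. coli JSR-0 was grown at 37 °C in Davis-Mingioli medium with Met and Pro (50 µg/mL each) and Leu, Ile and Val (100 µg/mL each), plus 5% sucrose or 500 µg/mL L-Ala. Agent was added at about 100 Klett units, with 30 min more shaking. Cells were washed in phosphate/EDTA/PLP buffer pH 8.0 and sonicated. D→L racemase was coupled to L-alanine dehydrogenase (10 mM D-Ala, 5 mM NAD+, CHES pH 9.0, 37 °C), reading NADH at 340 nm.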

[2] = molecular target: Alanine racemase, biosynthetic (Escherichia coli K-12) (UniProt P0A6B4); experiment: as §1; method in brief: as §2; remark: listed apart in the source
Escherichia coli [3] = experiment: Compound was tested for antibacterial activity at a concentration of 50 ug/mL against Escherichia coli ATCC; assay type: functional
Method in brief: (§3)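 Agar dilution in defined peptide susceptibility agar with L-Ala or L-Ala-L-Ala added at 25, 50, 100 or 500 µg/mL, and peptide in serial 2-fold dilutions. Inocula were grown overnight in the liquid susceptibility medium and diluted to about 1 x 10^7 cfu/mL, then replicator-spotted. Plates were incubated overnight at 37 °C. MIC was the lowest concentration allowing fewer than 10 colonies at 16-18 h.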

Escherichia coli [4] = experiment: Compound was tested for antibacterial activity at a concentration of 50 ug/mL against Escherichia coli JSR-O; assay type: functional; method in brief: as §3
Escherichia coli [5] = experiment: Compound was tested for antibacterial activity at a concentration of 500 ug/mL against Escherichia coli ATCC; assay type: functional; method in brief: as §3
Escherichia coli [6] = experiment: Compound was tested for antibacterial activity at a concentration of 500 ug/mL against Escherichia coli JSR-O; assay type: functional; method in brief: as §3
Escherichia coli [7] = experiment: Compound was tested for antibacterial activity against Escherichia coli; assay type: functional
Method in brief: (§4)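 Agar dilution MIC on defined peptide susceptibility agar. Inoculum made by growing overnight in liquid peptide susceptibility medium, then diluting to about 1 × 10^7 cfu/mL. Applied by Steers replicator to plates carrying serial 2-fold peptide dilutions. Incubated overnight at 37 °C. MIC = lowest concentration allowing growth of fewer than 10 colonies after 16-18 h.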

Escherichia coli [8] = experiment: Compound was tested for antibacterial activity against Escherichia coli JSR-O at a concentration of 25 ug/mL; assay type: functional; method in brief: as §3
Escherichia coli [9] = experiment: Compound was tested for antibacterial activity at a concentration of 100 ug/mL against Escherichia coli JSR-O; assay type: functional; method in brief: as §3
Escherichia coli [10] = experiment: (§5) Compound was tested for antibacterial activity at a concentration of 25 ug/mL against Escherichia coli ATCC; assay type: functional; method in brief: as §3
Escherichia coli [11] = experiment: (§6) Compound was tested for antibacterial activity at a concentration of 25 ug/mL against Escherichia coli JSR-O; assay type: functional; method in brief: as §3
Escherichia coli [12] = experiment: as §6; assay type: functional; method in brief: as §3; remark: listed apart in the source
Klebsiella aerogenes [13] = experiment: Compound was tested for antibacterial activity against Enterobacter aerogenes at a concentration of 25 ug/mL; assay type: functional; method in brief: as §3
Klebsiella aerogenes [14] = experiment: (§7) Compound was tested for antibacterial activity at a concentration of 25 ug/mL against Enterobacter aerogenes; assay type: functional; method in brief: as §3
Klebsiella aerogenes [15] = experiment: as §7; assay type: functional; method in brief: as §3; remark: listed apart in the source
Klebsiella aerogenes [16] = experiment: Compound was tested for antibacterial activity at a concentration of 50 ug/mL against Enterobacter aerogenes; assay type: functional; method in brief: as §3
Enterobacter cloacae [17] = experiment: Compound was tested for antibacterial activity at a concentration of 25 ug/mL against Enterobacter cloacae; assay type: functional; method in brief: as §3
Enterobacter cloacae [18] = experiment: Compound was tested for antibacterial activity at a concentration of 50 ug/mL against Enterobacter cloacae; assay type: functional; method in brief: as §3
Enterobacter cloacae [19] = experiment: Compound was tested for antibacterial activity at a concentration of 500 ug/mL against Enterobacter cloacae; assay type: functional; method in brief: as §3
Shigella flexneri [20] = experiment: Compound was tested for antibacterial activity against Shigella flexneri; assay type: functional; method in brief: as §4
Shigella flexneri [21] = experiment: Compound was tested for antibacterial activity against Shigella flexneri at a concentration of 25 ug/mL; assay type: functional; method in brief: as §3
Shigella flexneri [22] = experiment: (§8) Compound was tested for antibacterial activity at a concentration of 25 ug/mL against Shigella flexneri; assay type: functional; method in brief: as §3
Shigella flexneri [23] = experiment: as §8; assay type: functional; method in brief: as §3; remark: listed apart in the source
Shigella flexneri [24] = experiment: Compound was tested for antibacterial activity at a concentration of 50 ug/mL against Shigella flexneri; assay type: functional; method in brief: as §3
Shigella flexneri [25] = experiment: Compound was tested for antibacterial activity at a concentration of 500 ug/mL against Shigella flexneri; assay type: functional; method in brief: as §3
Staphylococcus aureus [26] = experiment: (§9) Compound was tested for antibacterial activity at a concentration of 25 ug/mL against Staphylococcus aureus; assay type: functional; method in brief: as §3
Staphylococcus aureus [27] = experiment: as §9; assay type: functional; method in brief: as §3; remark: listed apart in the source
Staphylococcus aureus [28] = experiment: Compound was tested for antibacterial activity at a concentration of 50 ug/mL against Staphylococcus aureus; assay type: functional; method in brief: as §3
Enterococcus faecalis [29] = experiment: Compound was tested for antibacterial activity at a concentration of 100 ug/mL against Streptococcus faecalis; assay type: functional; method in brief: as §3
Enterococcus faecalis [30] = experiment: (§10) Compound was tested for antibacterial activity at a concentration of 25 ug/mL against Streptococcus faecalis; assay type: functional; method in brief: as §3
Enterococcus faecalis [31] = experiment: as §10; assay type: functional; method in brief: as §3; remark: listed apart in the source
Enterococcus faecalis [32] = experiment: Compound was tested for antibacterial activity at a concentration of 50 ug/mL against Streptococcus faecalis; assay type: functional; method in brief: as §3
Streptococcus agalactiae = experiment: Compound was tested for antibacterial activity against Streptococcus agalactiae; assay type: functional
Method in brief: (§11)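 Inoculum made from colonies grown overnight on chocolate or blood agar, resuspended in liquid medium to 10' cfu/mL. Applied by Steers replicator to serial 2-fold peptide dilutions. Incubated overnight at 37 °C under 7% CO2. MIC = lowest concentration giving fewer than 10 colonies at 16-18 h.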

[33] = system: Staphylococcus epidermidis; experiment: Compound was tested for antibacterial activity at a concentration of 50 ug/mL against Staphylococcus epidermidis; assay type: functional; method in brief: as §3
Streptococcus pyogenes = experiment: Compound was tested for antibacterial activity against Streptococcus pyogenes; assay type: functional; method in brief: as §11
[34] = system: Staphylococcus epidermidis; experiment: (§12) Compound was tested for antibacterial activity at a concentration of 25 ug/mL against Staphylococcus epidermidis; assay type: functional; method in brief: as §3
[35] = system: Staphylococcus epidermidis; experiment: as §12; assay type: functional; method in brief: as §3; remark: listed apart in the source
Enterococcus faecalis [36] = experiment: Compound was tested for antibacterial activity against Streptococcus faecalis at a concentration of 25 ug/mL; assay type: functional; method in brief: as §3
Escherichia coli [37] = experiment: Compound was tested for enzyme activity at a concentration of 100 ug/mL against transaminase B; per mg of protein
Method in brief: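 E. coli JSR-0 was grown at 37 °C in supplemented Davis-Mingioli medium (Met and Pro; Leu, Ile and Val), with sucrose or L-Ala in some cultures. Agent was added at about 100 Klett units and cells harvested after 30 min. The sonicated homogenate was run with Tris pH 7.8, pyridoxal phosphate and α-ketoglutarate; L-valine started transamination at 37 °C. Timed aliquots were derivatised with 2,4-DNPH, and α-ketoisovalerate hydrazone was read at A430 against a standard curve.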

Enterococcus faecalis [38] = experiment: Compound was tested for antibacterial activity at a concentration of 500 ug/mL against Streptococcus faecalis; assay type: functional; method in brief: as §3
Staphylococcus aureus [39] = experiment: (§13) Compound was tested for antibacterial activity against Staphylococcus aureus at a concentration of 25 ug/mL; assay type: functional; method in brief: as §3
[40] = system: Staphylococcus epidermidis; experiment: as §13; assay type: functional; method in brief: as §3
Escherichia coli [41] = experiment: as §5; assay type: functional; method in brief: as §3; remark: listed apart in the source
Klebsiella aerogenes [42] = experiment: Compound was tested for antibacterial activity at a concentration of 500 ug/mL against Enterobacter aerogenes; assay type: functional; method in brief: as §3

Chain of Alanine racemase, biosynthetic (Escherichia coli K-12) (P0A6B4 whole entry): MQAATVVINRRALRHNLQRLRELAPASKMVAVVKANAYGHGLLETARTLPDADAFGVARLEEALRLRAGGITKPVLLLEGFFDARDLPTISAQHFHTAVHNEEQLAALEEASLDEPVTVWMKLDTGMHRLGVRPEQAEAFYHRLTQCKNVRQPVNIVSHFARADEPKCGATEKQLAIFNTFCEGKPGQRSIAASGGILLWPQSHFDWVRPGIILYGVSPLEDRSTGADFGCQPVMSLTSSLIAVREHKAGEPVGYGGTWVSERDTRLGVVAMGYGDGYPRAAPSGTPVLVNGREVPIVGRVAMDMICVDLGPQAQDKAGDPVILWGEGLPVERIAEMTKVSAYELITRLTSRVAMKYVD

N[C@@H](CCl)C(=O)N[C@@H](CCl)C(=O)O
0.85 µM/min: Activity [1]
>100 µg/mL: MIC (Escherichia coli [9])
1.56 µg/mL: MIC (Shigella flexneri [21]) | MIC (Streptococcus agalactiae)
> 100 µg/mL: MIC (Escherichia coli [3]) | MIC (Escherichia coli [4]) | MIC (Escherichia coli [5]) | MIC (Escherichia coli [6]) | MIC (Escherichia coli [10]) | MIC (Escherichia coli [11]) | MIC (Klebsiella aerogenes [14]) | MIC (Klebsiella aerogenes [16]) | MIC (Enterobacter cloacae [17]) | MIC (Enterobacter cloacae [18]) | MIC (Enterobacter cloacae [19]) | MIC (Shigella flexneri [22]) | MIC (Shigella flexneri [24]) | MIC (Shigella flexneri [25]) | MIC (Enterococcus faecalis [29]) | MIC (Enterococcus faecalis [30]) | MIC (Enterococcus faecalis [31]) | MIC (Enterococcus faecalis [32]) | MIC (Enterococcus faecalis [36]) | MIC (Enterococcus faecalis [38]) | MIC (Klebsiella aerogenes [42])
3.25 µg/mL: MIC (Shigella flexneri [20])
12.5 µg/mL: MIC (Escherichia coli [7]) | MIC (Klebsiella aerogenes [15])
0.39 µg/mL: MIC (Staphylococcus aureus [26]) | MIC [34]
3.12 µg/mL: MIC (Escherichia coli [8]) | MIC (Shigella flexneri [23]) | MIC (Streptococcus pyogenes) | MIC (Escherichia coli [41])
6.25 µg/mL: MIC (Escherichia coli [12]) | MIC (Klebsiella aerogenes [13]) | MIC (Staphylococcus aureus [28]) | MIC [33]
0.13 µM/min and 0.11 µM/min: Activity (Escherichia coli [37])
0.05 µg/mL: MIC (Staphylococcus aureus [27]) | MIC [35] | MIC (Staphylococcus aureus [39]) | MIC [40]
0.19 µM/min: Activity [2]
50 µg/mL: MIC (Escherichia coli [9]; Escherichia coli, read-out: MIC)
